TAAR1 ag = agonists of human TAAR1 | Q96RJ0 | CHO RD-HGA16 TAAR1, Fluo-8 calcium fluorescence; vehicle wells 0%, saturating PEA agonist 100% | activation, % at 3 µM | 0.99% of 360,000 active | AID 624467;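 active = activation above the mean activation of all test compounds in the run plus 3 SD, cut at about 38% in these data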
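Test system: RD-HGA16 (CHO) cells co-expressing Gα16 and hTAAR1; dosing: one-point dosing at 3 µM (nominal); timing: 17-24 h seeding, 75 min 37 °C dye, 30 min RT; signal: kinetic Fluo-8 calcium fluorescence; read-out basis: % activation relative to PEA EC100 response; controls: DMSO and PEA EC100; replicates: n 1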
TAAR1 antag = human TAAR1 antagonism. CHO RD-HGA16 TAAR1, Fluo-8 calcium fluorescence, antagonist. inhibition, % at 3 µM. 1.5% of 360,000 active. AID 624466;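 active = inhibition above a per-plate cutoff, the mean inhibition of test compounds on that plate plus 3 SD, cut at about 49% in these data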
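Test system – hTAAR1-expressing CHO RD-HGA16 cells, Gα16-coupled · Also added – β-PEA at EC80 concentration, post-compound challenge · Compound – 3 µM, single point · Incubation – dye loading 75 min at 37 °C, then 30 min room temperature · Measured by – Fluo-8 intracellular calcium dye fluorescence, real-time kinetic reads · Benchmarks – vehicle and agonist controls · Replicates – singlicate, one well per test compound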
OX1R antag-1 = blocks the human orexin 1 receptor. OX1R-expressing cells, FRET antagonist read-out. inhibition, % at 6.6 µM. 1.8% of 330,000 active; in the data active = inhibition mostly above about 38%, no sharp cut-off; inactive = mostly below about 40%
Target sequence (O43613 whole entry, looked up): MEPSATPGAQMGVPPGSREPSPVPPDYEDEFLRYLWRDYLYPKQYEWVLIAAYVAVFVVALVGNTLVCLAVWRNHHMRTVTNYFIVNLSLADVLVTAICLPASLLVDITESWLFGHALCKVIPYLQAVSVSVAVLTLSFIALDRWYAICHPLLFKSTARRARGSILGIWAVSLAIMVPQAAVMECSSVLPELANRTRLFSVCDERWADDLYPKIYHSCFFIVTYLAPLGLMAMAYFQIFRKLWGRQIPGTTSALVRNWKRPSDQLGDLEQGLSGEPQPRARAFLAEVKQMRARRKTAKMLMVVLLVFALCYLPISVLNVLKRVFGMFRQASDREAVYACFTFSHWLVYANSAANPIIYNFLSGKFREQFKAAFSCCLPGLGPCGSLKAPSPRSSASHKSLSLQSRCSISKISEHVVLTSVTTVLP
OX1R antag-2 = antagonists of human orexin 1 receptor. inhibition, % at 5 µM. 0.43% of 330,000 active. CHO/OX1R cells, Fluo-8 calcium fluorescence, orexin A. O43613. AID 434989;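 active = inhibition above its plate's threshold, mean inhibition of all tested compounds on the plate plus 3 SD, cut at about 37% in these data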
CHO parental Ca = counter-screen: ATP calcium response change in parental CHO cells; inhibition, % at 5.6 µM; parental CHO-K1, ATP-induced calcium, Fluo-8 fluorescence; 0.63% of 330,000 active;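 active = inhibition above that plate's mean sample inhibition plus 3 SD, cut at about 26% in these data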
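Test system: untransfected parental CHO cell line. Compound: one dose, 5.6 µM nominal. Detection: intracellular calcium via Fluo-8 no-wash fluorescent dye. Measure: % inhibition. Benchmarks: ATP-challenged DMSO wells low, unchallenged DMSO wells high.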
Hits are given with their value; i = inactive; nt = no result shown. In the library only some 4% were active in any assay of this set; here they are far more common.

SMILES	TAAR1 ag	TAAR1 antag	OX1R antag-1	OX1R antag-2	CHO parental Ca
C=CCC[C@H](Cc1ccc(F)cc1)C(=O)OC[C@H](Cc1c[nH]c2ccccc12)NC(=O)[C@@H](CC=C)CC(=O)N[C@H](CO)Cc1ccccc1	i	57	i	i	i
Cc1cc(C)c(NC(=O)c2ccc3c(c2)C(=O)N(Cc2cccnc2)C3=O)c(C)c1	i	i	i	i	i
Cc1ccc(S(=O)(=O)CC(=O)Nc2ncc([N+](=O)[O-])s2)cc1	i	i	i	i	i
COc1cccc(Nc2c([N+](=O)[O-])cncc2[N+](=O)[O-])c1	i	i	75.9	i	i
O=C(CSc1nc2ccccc2c(=O)n1-c1ccccc1)N1CCc2ccccc2C1	i	i	55	i	i
CCn1c(SCC(=O)Nc2ccc3c(c2)OCCO3)nnc1-c1c[nH]c2ccccc12	i	i	38	i	i
O=[N+]([O-])c1ccc(/C=[N+](\[O-])[C@@H]2CCCC[C@@H]2/[N+]([O-])=C/c2ccc([N+](=O)[O-])o2)o1	i	i	42	i	i
CC(=O)c1cccc(NS(=O)(=O)c2ccc(C(=O)Nc3ccccc3)cc2)c1	i	i	74	70	71
CC(=O)C1=C(C)NC(=S)NC1c1ccc(F)cc1 (stereo not given)	i	i	nt	nt	nt
Cc1cc(/C=C2/C(=O)N(C)C(=S)N2C)ccc1N1CCCC1	i	i	i	65.2	41.9
CCN(CC)c1ccc(N=Cc2ccc([N+](=O)[O-])o2)cc1	i	i	i	i	i
Nc1c(N(Cc2ccccc2)C(=O)COc2ccc([N+](=O)[O-])cc2)c(=O)[nH]c(=O)n1Cc1ccccc1	i	i	nt	nt	nt
COC(=O)c1ccc(N)c2c(N)ccc(C(=O)OC)c12	i	i	nt	nt	nt
COc1ccccc1C1OC2=C(Nc3ccc([N+](=O)[O-])cc3N2)C1=O (stereo not given)	i	i	43	i	i
O=C(Nc1cccc(C(=O)Nc2cccc(Br)c2)c1)c1ccccc1	i	62	i	i	i
Nc1[nH]c(=O)nc(Nc2ccccc2)c1N=O	i	i	55	i	i
N#C/C(=C\c1c(F)cccc1Cl)c1nn(-c2ccccc2)c(-n2cccc2)c1C#N	i	i	36	i	i
C=CCNC(=O)/C(C#N)=C/c1ccccc1OCc1ccc(C(=O)OC)cc1	i	49	i	i	i
CCN1C(=O)/C(=C/c2ccc(N3CCCC3)cc2)NC1=S	84.4	81.5	i	73.8	62.0
CC1(C)OC(=O)C(=NNc2ccc(Br)cc2)C(=O)O1	i	i	i	i	i
CC(C)C[C@H]1CN=C(Nc2ccccc2)N1CC1CCC1	i	i	i	i	i
COc1cc(/C=C/C(=O)/C=C(O)/C=C/c2ccc(O)c(OC)c2)ccc1O	44	65	i	i	i
Oc1ccc(-c2csc(-c3cccnc3)n2)cc1O	i	i	i	i	i
Cc1ccc(S(=O)(=O)n2nc(C)c(Br)c2C)c(C)c1C	i	i	i	52	i
COc1ccc(-c2cc3nc(-c4ccccc4)cc(N4CCC(O)CC4)n3n2)cc1	i	49.2	i	i	i
SMILES	TAAR1 ag	TAAR1 antag	OX1R antag-1	OX1R antag-2	CHO parental Ca
CCCN1C(=O)/C(=C/c2ccc(N3CCCC3)c(C)c2)NC1=S	129.0	99.2	i	93.5	87.0
Cc1ccc2nc(-c3ccc(C#N)cc3)c(Cc3cccc(F)c3)n2c1	i	i	nt	nt	nt
O=C(c1ccco1)N1CCN(C(c2ccccc2)c2nnnn2Cc2cccs2)CC1 (stereo not given)	i	i	i	i	i
Cc1ncoc1C(=O)Nc1ncc([N+](=O)[O-])s1	i	i	i	i	i
COc1ccc(-n2sc3ccc(F)cc3c2=O)cc1	49.6	i	i	i	64.6
CNCC(=O)N1CCN(c2ncc(C(F)(F)F)cc2Cl)CC1	i	i	i	i	i
COc1ccccc1C(=O)Oc1cc(N)n(S(=O)(=O)c2ccc(C)cc2)n1	i	i	i	i	i
CCN(C(=O)c1ccc(C(C)(C)C)cc1)c1nnc(Cn2nnc3ccccc32)s1	i	i	i	69	66
CN1c2cccc3cccc(c23)N(C)C1c1cccs1	i	i	i	i	i
O=C(Nc1cccc(S(=O)(=O)NC2=NCCC2)c1)c1cc(Cl)ccc1[N+](=O)[O-]	nt	nt	i	i	i
COCCNC(=O)c1ccc(NS(=O)(=O)c2ccc3[nH]c(=O)[nH]c3c2)cc1	i	i	i	i	i
COc1ccc2[nH]c(C(=O)O)c(CCNC(C)=O)c2c1	i	i	i	i	i
COC(=O)C1=C(C)N(C)C(=NCc2ccc(C(F)(F)F)cc2)NC1c1ccc(Cl)cc1 (stereo not given)	i	i	nt	nt	nt
COc1cccc(NC(=O)C2CCCN(S(=O)(=O)c3cccc4nsnc34)C2)c1 (stereo not given)	i	i	85.0	i	i
COc1ccc(CNc2cc(NCCCO)c([N+](=O)[O-])c3nonc23)cc1	i	i	i	i	i
Cc1cc(C)n2nc(SCC(=O)NC(=O)c3ccccc3)nc2n1	i	i	i	i	i
Cc1cc(Nc2ccc(C)c(Cl)c2)nc(N2CCOCC2)n1	i	i	i	i	i
C/C(CCC(=O)O)=N/Nc1ccc([N+](=O)[O-])cc1[N+](=O)[O-]	i	i	63	i	i
O=[N+]([O-])c1ccc(Cl)c(CN2CCN(c3ncccn3)CC2)c1	i	i	i	i	i
O=C(N/C(=C/c1cccc([N+](=O)[O-])c1)C(=O)N1CCOCC1)c1ccccc1Br	i	i	58.2	i	i
Cc1ccccc1OCC(=O)Nc1ccc(N2CCN(C)CC2)c(Cl)c1	39	i	i	i	i
CCN(CC)CCn1nc2c3c(cccc3c1=O)-c1ccccc1-2	i	i	i	i	i
Cn1cccc1C1Nc2ccccc2NC2=C1C(=O)CC(C)(C)C2 (stereo not given)	i	56.2	i	i	i
Cc1ccc(/C=N/NC(=O)c2nnn(-c3nonc3N)c2C(C)C)s1	47	i	i	i	i
Cc1c(/C=C/C(=O)c2ccccc2)cnn1C	i	i	41	i	i
O=c1c2cccc3c2c(nn1CN1CCOCC1)-c1ccccc1-3	nt	nt	71.1	i	i
CCOC(=O)c1c(C)[nH]c(C)c1S(=O)(=O)NCCc1cccs1	41	i	i	i	i
CCNc1nc(NC(C)CC)nc(ON=C(C)C)n1 (stereo not given)	i	i	i	i	i

Bioassay records from PubChem BioAssay.
